Legend:
[1] = Cytotoxicity against mock-infected human MT4 cells after 96 hrs by MTT assay; type: cell-based
How it was run: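 Exponentially growing MT-4 cells were seeded at 1 × 10^5 cells/mL in RPMI-1640 with 10% FBS and held at 37 °C, 5% CO2 with serial compound dilutions. Viability was read by MTT after 96 h. CC50 from linear regression against untreated controls.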

[2] = test system: Human immunodeficiency virus 1; test: Antiviral activity against HIV1 infected in human MT4 cells assessed as inhibition of virus-induced cytopathogenicity after 4 days by MTT assay; type: functional, organism-based; details: Human immunodeficiency virus 1, MT4, 96 h
How it was run: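 MT-4 cells (1 × 10^4/well in RPMI) were infected acutely with HIV-1 IIIB, 100 CCID50 (m.o.i. 0.01), with serial dilutions from 100 µM, 1:5. After 4 days at 37 °C, protection from virus-induced cytopathogenicity was read by MTT. EC50 came from linear regression against untreated controls.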

[3] = Cytotoxicity against mock-infected MDBK cells after 48 to 96 hrs by MTT assay; type: cell-based, Bos taurus; details: cattle
How it was run: (§1)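 Mock-infected MDBK (6 × 10^5 cells/mL; MEM-E, 10% horse serum, 1 mM pyruvate) or BHK (1 × 10^6 cells/mL; MEM-E, 10% FBS) cells were incubated at 37 °C, 5% CO2 with serial dilutions from 100 µM, 1:5. Viability by MTT after 48–96 h. CC50 from linear regression against untreated controls.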

[4] = test system: Bovine viral diarrhea virus 1; test: Antiviral activity against Bovine viral diarrhea virus infected in MDBK cells assessed as inhibition of virus-induced cytopathogenicity after 3 to 4 days by MTT assay; type: functional, organism-based; details: Bovine viral diarrhea virus isolates and strains
[5] = Cytotoxicity against mock-infected BHK21 cells after 48 to 96 hrs by MTT assay; type: functional; details: Mesocricetus auratus, BHK-21; how it was run: as §1
Yellow fever virus = test: Antiviral activity against Yellow fever virus infected in BHK21 cells assessed as inhibition of virus-induced cytopathogenicity after 3 to 4 days by MTT assay; type: functional, organism-based; details: BHK-21
Reovirus sp. = test: Antiviral activity against Reovirus type-1 infected in BHK21 cells assessed as inhibition of virus-induced cytopathogenicity after 3 to 4 days by MTT assay; type: functional, organism-based; details: BHK-21
[6] = Cytotoxicity against mock-infected african green monkey Vero 76 cells after 48 to 96 hrs by MTT assay; type: cell-based; details: chlorocebus sabaeus, mock-infected Vero 76 cells
Coxsackievirus B5 = test: Antiviral activity against Coxsackievirus B5 infected in african green monkey Vero 76 cells assessed as reduction in plaque number after 3 days by plaque reduction assay; type: functional, organism-based; details: Enterovirus B, 72 h
Poliovirus 1 = test: Antiviral activity against Poliovirus type 1 Sabin strain infected in african green monkey Vero 76 cells assessed as reduction in plaque number after 2 days by plaque reduction assay; type: functional, organism-based; details: Enterovirus C, 48 h
[7] = test system: Respiratory syncytial virus; test: Antiviral activity against Respiratory syncytial virus infected in african green monkey Vero 76 cells assessed as reduction in plaque number after 5 days by plaque reduction assay; type: functional, organism-based; details: human respiratory syncytial virus, 120 h
[8] = test system: Vesicular stomatitis virus; test: Antiviral activity against Vesicular stomatitis virus infected in african green monkey Vero 76 cells assessed as reduction in plaque number after 2 days by plaque reduction assay; type: functional, organism-based; details: 48 h
Vaccinia virus = test: Antiviral activity against Vaccinia Virus infected in african green monkey Vero 76 cells assessed as reduction in plaque number after 3 days by plaque reduction assay; type: functional, organism-based; details: Orthopoxvirus vaccinia, 72 h
Human alphaherpesvirus 1 = test: Antiviral activity against HSV1 infected in african green monkey Vero 76 cells assessed as reduction in plaque number after 3 days by plaque reduction assay; type: functional, organism-based; details: Human alphaherpesvirus 1, Vero, 72 h
[9] = Selectivity index, ratio of CC50 for african green monkey Vero 76 cells to EC50 for Coxsackievirus B5; type: toxicity, cell-based; details: read-out: Ratio CC50/EC50
How it was run: (§2)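 Mock-infected Vero-76 cells were tested in parallel on the same 24-well plates as the plaque assays (seeding 4 × 10^5 cells/mL, D-MEM with FBS), with serial compound dilutions at 37 °C, 5% CO2. Viability was read after 48–96 h by crystal violet staining. CC50 by linear regression; selectivity index = Vero-76 CC50/EC50 for CVB-5 or RSV.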

[10] = Selectivity index, ratio of CC50 for african green monkey Vero 76 cells to EC50 for Respiratory syncytial virus; type: toxicity, cell-based; details: read-out: Ratio CC50/EC50; how it was run: as §2

FC(F)(F)c1ccc2c(c1)nc(Cc1ccc(Cl)cc1)n2C[C@@H]1CCCN2CCCC[C@H]12
CC50 at 96 h [1]: 6 µM | EC50 [2]: > 100 µM | CC50 [3]: 54 µM | EC50 [4]: > 100 µM | CC50 [5]: 20 µM | EC50 (Yellow fever virus): > 100 µM | EC50 (Reovirus sp.): > 100 µM | CC50 [6]: > 100 µM | EC50 (Coxsackievirus B5): 13 µM | EC50 (Poliovirus 1): > 100 µM | EC50 [7]: 15 µM | EC50 [8]: > 100 µM | EC50 (Vaccinia virus): > 100 µM | EC50 (Human alphaherpesvirus 1): > 100 µM | selectivity ratio [9]: > 7.69 | selectivity ratio [10]: > 6.67

FC(F)(F)c1ccc2c(c1)nc(Cc1ccc(Br)cc1)n2C[C@@H]1CCCN2CCCC[C@H]12
CC50 at 96 h [1]: 13 µM | EC50 [2]: > 100 µM | CC50 [3]: 40 µM | EC50 [4]: > 100 µM | CC50 [5]: 20 µM | EC50 (Yellow fever virus): > 100 µM | EC50 (Reovirus sp.): > 100 µM | CC50 [6]: > 100 µM | EC50 (Coxsackievirus B5): > 100 µM | EC50 (Poliovirus 1): > 100 µM | EC50 [7]: 25 µM | EC50 [8]: > 100 µM | EC50 (Vaccinia virus): > 100 µM | EC50 (Human alphaherpesvirus 1): > 100 µM | selectivity ratio [9]: > 1 | selectivity ratio [10]: > 4

Nc1ccc(Cc2nc3cc(Cl)c(Cl)cc3[nH]2)cc1
CC50 at 96 h [1]: 71 µM | EC50 [2]: > 100 µM | CC50 [3]: 62 µM | EC50 [4]: 22 µM | CC50 [5]: 43 µM | EC50 (Yellow fever virus): > 100 µM | EC50 (Reovirus sp.): > 100 µM | CC50 [6]: 80 µM | EC50 (Coxsackievirus B5): 12 µM | EC50 (Poliovirus 1): 80 µM | EC50 [7]: 20 µM | EC50 [8]: > 100 µM | EC50 (Vaccinia virus): > 100 µM | EC50 (Human alphaherpesvirus 1): > 100 µM | selectivity ratio [9]: 6.67 | selectivity ratio [10]: 4

CCCCn1c(Cc2ccc(Cl)c(Cl)c2)nc2cc(C(F)(F)F)ccc21
CC50 at 96 h [1]: > 100 µM | EC50 [2]: > 100 µM | CC50 [3]: 11 µM | EC50 [4]: > 100 µM | CC50 [5]: 21 µM | EC50 (Yellow fever virus): > 100 µM | EC50 (Reovirus sp.): > 100 µM | CC50 [6]: > 100 µM | EC50 (Coxsackievirus B5): 12 µM | EC50 (Poliovirus 1): > 100 µM | EC50 [7]: 9 µM | EC50 [8]: > 100 µM | EC50 (Vaccinia virus): 31 µM | EC50 (Human alphaherpesvirus 1): > 100 µM | selectivity ratio [9]: > 8.33 | selectivity ratio [10]: > 11.1

FC(F)(F)c1ccc2c(c1)nc(C(F)(F)F)n2C[C@@H]1CCCN2CCCC[C@H]12
CC50 at 96 h [1]: 54 µM | EC50 [2]: > 100 µM | CC50 [3]: ≥ 100 µM | EC50 [4]: > 100 µM | CC50 [5]: 80 µM | EC50 (Yellow fever virus): 33 µM | EC50 (Reovirus sp.): > 100 µM | CC50 [6]: 90 µM | EC50 (Coxsackievirus B5): 11 µM | EC50 (Poliovirus 1): > 100 µM | EC50 [7]: 22 µM | EC50 [8]: > 100 µM | EC50 (Vaccinia virus): > 100 µM | EC50 (Human alphaherpesvirus 1): > 100 µM | selectivity ratio [9]: 8.18 | selectivity ratio [10]: 4.09

CCC/C=C(\CC)c1nc2ccccc2[nH]1
CC50 at 96 h [1]: 61 µM | EC50 [2]: > 100 µM | CC50 [3]: > 100 µM | EC50 [4]: > 100 µM | CC50 [5]: 67 µM | EC50 (Yellow fever virus): > 100 µM | EC50 (Reovirus sp.): > 100 µM | CC50 [6]: ≥ 100 µM | EC50 (Coxsackievirus B5): 90 µM | EC50 (Poliovirus 1): > 100 µM | EC50 [7]: 22 µM | EC50 [8]: > 100 µM | EC50 (Vaccinia virus): > 100 µM | EC50 (Human alphaherpesvirus 1): > 100 µM | selectivity ratio [9]: > 1.11 | selectivity ratio [10]: > 4.54

Source: ChEMBL document CHEMBL3351523 (Bioorg Med Chem, 2014)
